Measurements from ChEMBL document CHEMBL5338743, “Identification of a Selective SCoR2 Inhibitor That Protects Against Acute Kidney Injury” (J Med Chem, 2023).
Activity calls are given as the source filed them. No cut-off for these calls is given here.

What was measured:
[1] = species: Homo sapiens; test: Selectivity index, ratio of IC50 for inhibition of human recombinant AKR1B1 expressed in Escherichia coli BL21-CodonPlus competent cells to IC50 for inhibition of human recombinant SCoR2 expressed in Escherichia coli BL21-CodonPlus competent cells
In short: (§1)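 Purified enzyme at 200 nM (SCoR2 with 100 μM SNO-CoA; AKR1B1 with 100 μM methylglyoxylate) in 50 mM phosphate pH 7.0 with serial inhibitor dilutions; started with 100 μM NADPH, 2 min. Rate from 340 nm decrease, normalized to 20 nM protein activity; IC50 fitted, n=3. Selectivity taken as AKR1B1/SCoR2 IC50 ratio.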

[2] = target: T1, Aldo-keto reductase family 1 member B1 (Homo sapiens, UniProt P15121); test: Inhibition of C-terminal 6His-tagged human recombinant AKR1B1 expressed in Escherichia coli BL21-CodonPlus competent cells using methyl glyoxylate as substrate incubated for 2 mins in presence of NADPH; in short: as §1
[3] = target: T2, Aldo-keto reductase family 1 member A1 (Homo sapiens, UniProt P14550); test: Inhibition of C-terminal 6His-tagged human recombinant SCoR2 AKR1A1 expressed in Escherichia coli BL21-CodonPlus competent cells using SNO-CoA as substrate incubated for 2 mins in presence of NADPH; in short: as §1
T2 sequence (P14550 whole entry): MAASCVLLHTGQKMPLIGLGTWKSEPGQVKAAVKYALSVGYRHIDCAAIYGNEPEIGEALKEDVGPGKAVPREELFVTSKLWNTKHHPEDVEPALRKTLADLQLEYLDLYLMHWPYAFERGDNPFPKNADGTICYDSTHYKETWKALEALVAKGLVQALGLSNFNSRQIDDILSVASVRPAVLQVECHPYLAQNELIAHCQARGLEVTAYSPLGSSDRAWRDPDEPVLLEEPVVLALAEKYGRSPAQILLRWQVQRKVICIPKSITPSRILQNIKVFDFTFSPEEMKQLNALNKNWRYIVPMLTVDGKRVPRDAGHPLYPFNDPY

[4] = target: T2, Aldo-keto reductase family 1 member A1; test: Inhibition of C-terminal 6His-tagged human recombinant SCoR2 AKR1A1 expressed in Escherichia coli BL21-CodonPlus competent cells using DL-glyceraldehyde as substrate
In short: (§2)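 Recombinant human His-tagged enzyme (20 nM) with 3 mM DL-glyceraldehyde in 50 mM phosphate pH 7.0, varying inhibitor from DMSO stocks; started with 100 μM NADPH, 2 min. NADPH consumption followed spectrophotometrically, slope used to fit IC50.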

[5] = tested on: Mus musculus; test: Protection against ischemia/reperfusion induced acute kidney injury in mouse assessed as reduction in blood urea nitrogen level at 20 mg/kg, ip pretreated for 18 hrs followed by kidney injury surgery and measured after 24 hrs; type: functional, organism-based; conditions: time 42.0 hrs
In short: (§3)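 Male mice (9–11 weeks, 25–28 g) given i.p. dose 18 h before ischemia–reperfusion AKI surgery under isoflurane; serum taken 24 h after reperfusion. Creatinine and BUN measured by a clinical laboratory; DMSO-treated controls.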

[6] = In vivo inhibition of SCoR2 in mouse assessed as reduction in SNO-CoA metabolic activity in kidneys at 20 mg/kg body weight, ip administered as single dose into lower right quadrant of abdomen measured after 18 hrs relative to control; type: functional
In short: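 Single i.p. injection into the mouse abdomen, DMSO vehicle; organs collected 18 h later. Tissues homogenized in 50 mM phosphate pH 7.0, 150 mM NaCl, EDTA/DTPA, then clarified; lysate started reactions with 200 μM SNO-CoA and 100 μM NADPH, 2 min, NADPH loss monitored, in triplicate. Compared with vehicle and SCoR2−/− kidneys.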

[7] = tested on: Mus musculus; test: In vivo inhibition of SCoR2 in ischemia/reperfusion induced acute kidney injury mouse model assessed as reduction in SNO-CoA metabolic activity in kidneys at 125 mg/kg, ip administered for 3 to 12 weeks; type: functional, organism-based; conditions: time 3-12 weeks
[8] = tested on: Mus musculus; test: In vivo inhibition of SCoR2 in ischemia/reperfusion induced acute kidney injury mouse model assessed as reduction in SNO-CoA metabolic activity in kidneys at 20 mg/kg, ip pretreated for 18 hrs followed by kidney injury surgery and measured after 24 hrs; type: functional, organism-based; conditions: time 42.0 hrs
In short: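 Male mice (9–11 weeks, 25–28 g) dosed i.p. 18 h before renal ischemia–reperfusion surgery under isoflurane; kidneys taken 24 h after reperfusion. Kidney lysate SNO-CoA reductase activity measured with 200 μM SNO-CoA, 100 μM NADPH, 2 min, triplicate assays; DMSO-treated controls.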

[9] = tested on: Mus musculus; test: Protection against ischemia/reperfusion induced acute kidney injury in mouse assessed as reduction in blood urea nitrogen level at 125 mg/kg, ip administered for 3 to 12 weeks; type: functional, organism-based; conditions: time 3-12 weeks
[10] = target: T1, Aldo-keto reductase family 1 member B1; test: Inhibition of C-terminal 6His-tagged human recombinant AKR1B1 expressed in Escherichia coli BL21-CodonPlus competent cells using DL-glyceraldehyde as substrate; in short: as §2
[11] = tested on: Mus musculus; test: Protection against ischemia/reperfusion induced acute kidney injury in mouse assessed as reduction in serum creatinine level at 20 mg/kg, ip pretreated for 18 hrs followed by kidney injury surgery and measured after 24 hrs; type: functional, organism-based; conditions: time 42.0 hrs; in short: as §3
[12] = tested on: Mus musculus; test: Protection against ischemia/reperfusion induced acute kidney injury in mouse assessed as reduction in serum creatinine level at 125 mg/kg, ip administered for 3 to 12 weeks; type: functional, organism-based; conditions: time 3-12 weeks
[13] = compound: O=C1NC(=O)C2(N1)c1ccccc1-c1ccc(C3CC3)cc12; test: Uncompetitive inhibition of C-terminal 6His-tagged human recombinant SCoR2 AKR1A1 expressed in Escherichia coli BL21-CodonPlus competent cells using varying concentrations of SNO-CoA as substrate assessed as Vmax at 100 nM by Michaelis-Menten analysis (reference value: 23 umol.min)
[14] = compound: O=C1NC(=O)C2(N1)c1ccccc1-c1ccc(C3CC3)cc12; test: Uncompetitive inhibition of C-terminal 6His-tagged human recombinant SCoR2 AKR1A1 expressed in Escherichia coli BL21-CodonPlus competent cells using varying concentrations of SNO-CoA as substrate assessed as Km at 400 nM by Michaelis-Menten analysis (reference value: 254 uM)
[15] = compound: O=C1NC(=O)C2(N1)c1ccccc1-c1ccc(C3CC3)cc12; test: Uncompetitive inhibition of C-terminal 6His-tagged human recombinant SCoR2 AKR1A1 expressed in Escherichia coli BL21-CodonPlus competent cells using varying concentrations of SNO-CoA as substrate assessed as Vmax at 400 nM by Michaelis-Menten analysis (reference value: 23 umol.min)
[16] = compound: O=C1NC(=O)C2(N1)c1ccccc1-c1ccc(C3CC3)cc12; test: Uncompetitive inhibition of C-terminal 6His-tagged human recombinant SCoR2 AKR1A1 expressed in Escherichia coli BL21-CodonPlus competent cells using varying concentrations of SNO-CoA as substrate assessed as Km at 100 nM by Michaelis-Menten analysis (reference value: 254 uM)

With O=C1NC(=O)C2(N1)c1ccc(OCC(=O)N3CCC3)cc1-c1ccc(F)cc12 (stereo not given) the Ratio IC50 [1] was 0.24, the IC50 [2] was 19 nM and the IC50 [3] was 80 nM.

Work on O=C1NC(=O)C2(N1)c1ccccc1-c1ccc(Cl)cc12 (stereo not given) yielded a Ratio IC50 [1] of 0.3, an IC50 [2] of 16 nM and an IC50 [3] of 53 nM.

For CC(/C=C1\SC(=S)N(CC(=O)O)C1=O)=C\c1ccccc1, the IC50 [4] was 325 nM.

O=C(O)COc1ccc2c(c1)-c1ccc(F)cc1C21NC(=O)NC1=O (stereo not given) showed a Ratio IC50 [1] of 1.3, an IC50 [2] of 53 nM and an IC50 [3] of 42 nM.

O=C1NC(=O)C2(N1)c1cc(F)ccc1-c1ccc(C3CCC3)cc12 (stereo in doubt; 17-2) showed a Ratio IC50 [1] of 0.66.

Work on O=C1NC(=O)C2(N1)c1ccc(OCCO)cc1-c1ccc(F)cc12 (stereo not given) yielded a Ratio IC50 [1] of 0.18, an IC50 [2] of 13 nM and an IC50 [3] of 74 nM.

Molecule O=C1NC(=O)C2(N1)c1cc(F)ccc1-c1ccc(C3CCC3)cc12 (stereo in doubt; 17-1) has a Ratio IC50 [1] of 1.7.

Molecule O=C(O)COc1cc2c(cc1F)C1(NC(=O)NC1=O)c1cc(F)ccc1-2 (stereo in doubt; 48-1) [listing 1 of 2 here] has an IC50 [2] of 27 nM and an IC50 [3] of 63 nM.

In the case of O=C(O)COc1cc2c(cc1F)C1(NC(=O)NC1=O)c1cc(F)ccc1-2 (stereo in doubt; 48-2) [listing 1 of 2 here], the IC50 [2] is reported as 22 nM and the IC50 [3] is reported as 82 nM.

In the case of O=C1NC(=O)C2(N1)c1cc(F)ccc1-c1ccc(F)cc12, the Ratio IC50 [1] is reported as 0.81, the IC50 [2] is reported as 46 nM and the Activity [5] is reported as “inactive”. The inhibition in vivo at 20 mg/kg [6] was 80%, the IC50 [3] was 57 nM and the inhibition [7] was “Active”. The inhibition [8] was “Active”, the Activity [9] was “inactive” and the IC50 [10] was 27 nM. For the same molecule, the Activity [11] was “inactive”, the Activity [12] was “inactive” and the IC50 [4] was 45 nM.

Molecule O=C(O)Cc1cc(F)cc2c1-c1ccc(F)cc1C21NC(=O)NC1=O (stereo in doubt; 49-2) has a Ratio IC50 [1] of 0.26.

In the case of O=C1NC(=O)C2(N1)c1cc(F)ccc1-c1c(OCC(=O)N3CCC3)cc(F)cc12 (stereo not given), the Ratio IC50 [1] is reported as 0.31, the IC50 [2] is reported as 18 nM and the IC50 [3] is reported as 59 nM.

O=C1NC(=O)C2(N1)c1cc(F)ccc1-c1cc(C3CC3)c(F)cc12 (stereo not given) gave a Ratio IC50 [1] of 0.21, an IC50 [2] of 15 nM and an IC50 [3] of 72 nM.

O=C1NC(=O)C2(N1)c1cc(F)ccc1-c1c(F)cccc12 (stereo not given) showed a Ratio IC50 [1] of 0.24, an IC50 [2] of 16 nM and an IC50 [3] of 67 nM.

In the case of O=C1NC(=O)C2(N1)c1ccccc1-c1c(F)cccc12 (stereo not given), the Ratio IC50 [1] is reported as 0.63, the IC50 [2] is reported as 52 nM and the IC50 [3] is reported as 82 nM.

Work on O=C(O)Cc1cc(F)cc2c1-c1ccc(F)cc1C21NC(=O)NC1=O (stereo in doubt; 49-1) yielded a Ratio IC50 [1] of 0.53.

Work on O=C(O)Cc1c(O)c(F)cc2c1-c1ccc(F)cc1C21NC(=O)NC1=O (stereo in doubt; 47-1) [listing 1 of 2 here] yielded a Ratio IC50 [1] of 1.7.

Molecule COc1ccc2c(c1)-c1ccc(F)cc1C21NC(=O)NC1=O (stereo not given) has a Ratio IC50 [1] of 0.24, an IC50 [2] of 16 nM and an IC50 [3] of 68 nM.

Work on O=C(O)Cc1c(O)c(F)cc2c1-c1ccc(F)cc1C21NC(=O)NC1=O (stereo in doubt; 47-1) [listing 2 of 2 here] yielded an IC50 [2] of 42 nM and an IC50 [3] of 25 nM.

O=C1NC(=O)C2(N1)c1cc(F)ccc1-c1cc(OC3COC3)c(F)cc12 (stereo not given) gave a Ratio IC50 [1] of 0.48, an IC50 [2] of 14 nM and an IC50 [3] of 29 nM.

Molecule O=C(O)COc1cc2c(cc1F)C1(NC(=O)NC1=O)c1cc(F)ccc1-2 (stereo in doubt; 48-1) [listing 2 of 2 here] has a Ratio IC50 [1] of 0.43.

O=C(O)Cc1c(O)c(F)cc2c1-c1ccc(F)cc1C21NC(=O)NC1=O (stereo in doubt; 47-2) [listing 1 of 2 here] gave an IC50 [2] of 32 nM and an IC50 [3] of 48 nM.

O=C1NC(=O)C2(N1)c1cc(Cl)ccc1-c1ccc(Cl)cc12 showed a Ratio IC50 [1] of 0.44, an IC50 [2] of 56 nM and an IC50 [3] of 127 nM.

Molecule O=C1NC(=O)C2(N1)c1cc(F)ccc1-c1ccc(Br)cc12 (stereo not given) has a Ratio IC50 [1] of 0.43, an IC50 [2] of 22 nM and an IC50 [3] of 51 nM.

With O=C(O)Cc1c(O)c(F)cc2c1-c1ccc(F)cc1C21NC(=O)NC1=O (stereo in doubt; 47-2) [listing 2 of 2 here] the Ratio IC50 [1] was 0.67.

Work on O=C1NC(=O)C2(N1)c1cc(F)ccc1-c1ccc(C3CC3)cc12 (stereo not given) yielded a Ratio IC50 [1] of 1.7, an IC50 [2] of 212 nM and an IC50 [3] of 122 nM.

For O=C1NC(=O)C2(N1)c1cc(F)ccc1-c1c(-c3cn(C4CCCC4)nn3)cc(F)cc12 (stereo not given), the Ratio IC50 [1] was 0.17, the IC50 [2] was 11 nM and the IC50 [3] was 66 nM.

In the case of O=C(O)COc1cc2c(cc1F)C1(NC(=O)NC1=O)c1cc(F)ccc1-2 (stereo in doubt; 48-2) [listing 2 of 2 here], the Ratio IC50 [1] is reported as 0.27.

B1: Aldo-keto reductase family 1 member A1 (Homo sapiens), P14550 (protein)
chain: MAASCVLLHTGQKMPLIGLGTWKSEPGQVKAAVKYALSVGYRHIDCAAIYGNEPEIGEALKEDVGPGKAVPREELFVTSKLWNTKHHPEDVEPALRKTLADLQLEYLDLYLMHWPYAFERGDNPFPKNADGTICYDSTHYKETWKALEALVAKGLVQALGLSNFNSRQIDDILSVASVRPAVLQVECHPYLAQNELIAHCQARGLEVTAYSPLGSSDRAWRDPDEPVLLEEPVVLALAEKYGRSPAQILLRWQVQRKVICIPKSITPSRILQNIKVFDFTFSPEEMKQLNALNKNWRYIVPMLTVDGKRVPRDAGHPLYPFNDPY
B1 showed a Vmax [13] of 13 µmol·min, a Km [14] of 98 µM and a Vmax [15] of 4.5 µmol·min. It also gave a Km [16] of 199 µM.
